These results are taken from ChEMBL document CHEMBL1147139, “Synthesis and pharmacological evaluation of a selected library of new potential anti-inflammatory agents bearing the gamma-hydroxybutenolide scaffold: a new class of inhibitors of prostanoid production through the selective modulation of microsomal prostaglandin E synthase-1 expression” (J Med Chem, 2007).

Test [1] concerns the target Phospholipase A2, major isoenzyme (Sus scrofa) (UniProt P00592). The test is described as follows: Inhibition of pig sPLA2 at 10 uM. The procedure, abridged: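 sPLA2 (human recombinant synovial group IIA; porcine pancreatic group IB) in 100 mM Tris-HCl/1 mM CaCl2, pH 7.5, preincubated 5 min at 37 °C with compound (10 µM) or vehicle. 15 min incubation with [3H]oleate-labelled autoclaved E. coli membranes as substrate. Stopped with ice-cold BSA (0.07% final), centrifuged, supernatant radioactivity counted. Mean ± SEM, n = 6.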

Test [2] concerns the target T1, Phospholipase A2 (Apis mellifera) (UniProt P00630).
T1 sequence (whole entry): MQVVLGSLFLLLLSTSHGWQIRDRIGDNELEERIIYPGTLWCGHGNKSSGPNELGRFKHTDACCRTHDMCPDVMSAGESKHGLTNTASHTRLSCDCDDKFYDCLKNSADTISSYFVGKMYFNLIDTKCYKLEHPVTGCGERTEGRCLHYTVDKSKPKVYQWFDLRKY
The test is described as follows: Inhibition of bee venom sPLA2 at 10 uM. The procedure, abridged:
(§1)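 Radiometric sPLA2 assay on [3H]oleate-labeled, autoclaved E. coli CECT 101 membranes. Enzyme in 100 mM Tris-HCl/1 mM CaCl2, pH 7.5, preincubated 5 min at 37 °C with compound (10 µM) or vehicle. Then 15 min with labeled membranes, stopped with ice-cold BSA (0.07% w/v final). Supernatant radioactivity counted after centrifugation; % inhibition, mean ± SEM, n = 6.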

For test [3], the target named is Acidic phospholipase A2 2 (Naja naja) (UniProt P15445). Nature of the test: Inhibition of Naja naja venom sPLA2 at 10 uM. The procedure, abridged:
as §1

Test [4] concerns RAW264.7. Nature of the test: Inhibition of PGE2 production in LPS-stimulated mouse RAW264.7 cells at 10 uM after 2 hrs. Format: functional. The method in brief: (§2)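 Post-induction phase: RAW264.7 cells that had already expressed COX-2 and mPGES-1 after LPS stimulation were given compound for 2 h in fresh medium supplemented with arachidonic acid. PGE2 in supernatants was quantified by radioimmunoassay. Mean ± SEM, n = 6.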

For test [5], the system named is RAW264.7. Nature of the test: Inhibition of NF-kappaB DNA binding in LPS-stimulated mouse RAW264.7 cells. It is filed as cell-based. The procedure, abridged: (§3)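 EMSA: RAW 264.7 cells (1.5 × 10^6/well) preincubated 30 min with compound, then LPS (1 µg/mL) for 1 h. Nuclear extracts (6 µg) incubated on ice for 15 min with 32P-end-labelled consensus NF-κB oligonucleotide and poly(dI-dC), pH 8.0. Complexes resolved on native 6% PAGE and detected by autoradiography. Two independent experiments.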

Test [6] concerns RAW264.7. The test is described as follows: Inhibition of NF-kappaB DNA binding in LPS-stimulated mouse RAW264.7 cells at 10 uM. Format: cell-based. The procedure, abridged:
as §3

The species named for test [7] is Mus musculus. Nature of the test: Decrease of mPGES1 expression in zymosan-stimulated Swiss mouse air pouch model after 24 hrs. It is filed as functional, organism-based. The method in brief:
(§4)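 Female Swiss mice (25-30 g) air pouch; six days after initial air injection, 1 mL of 1% (w/v) zymosan in saline injected into pouch, compound given intrapouch at the same time. Exudate collected after 24 h; cell pellets analysed by Western blot for COX-2, mPGES-1 and β-actin. Densitometry expressed as percentage of zymosan control band intensity.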

The test system of test [8] is RAW264.7. Nature of the test: Inhibition of COX2 expression in LPS-stimulated mouse RAW264.7 cells after 2 hrs by Western blot analysis. Format: functional, cell-based. (In general: A western blot detects proteins with antibodies after separation by electrophoresis.)
For test [9], the system named is RAW264.7. The test is described as follows: Inhibition of PGE2 production in LPS-stimulated mouse RAW264.7 cells at 1 uM after 18 hrs. Format: functional. The method in brief:
(§5)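 RAW 264.7 macrophages (1.5 × 10^6 cells/mL) co-incubated with E. coli 0111:B4 LPS (1 µg/mL) and compound or vehicle at 37 °C (induction phase). PGE2 in supernatants measured by radioimmunoassay; MTT reduction checked cytotoxicity. Mean ± SEM, n = 6; IC50 from at least four concentrations.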

Another test relates to THP-1. Nature of the test: Inhibition of COX2 expression in LPS-stimulated human THP1 cells at 1 uM by Western blot analysis. It is filed as functional, cell-based. The method in brief: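 THP-1 human monocytic cells (1 × 10^6 cells/mL, RPMI with 10% FBS) incubated 18 h with LPS (1 µg/mL) plus compound. Lysates taken, total fraction (30 µg protein) run on SDS-15% PAGE, then blotted with polyclonal anti-COX-2 (1/200), peroxidase secondary and chemiluminescence detection.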

Test [10] has as its system RAW264.7. The test is described as follows: Inhibition of PGE2 production in LPS-stimulated mouse RAW264.7 cells at 1 uM after 2 hrs. It is filed as functional. The procedure, abridged:
as §2

In test [11] the test system is RAW264.7. Nature of the test: Inhibition of mPGES1 expression in LPS-stimulated mouse RAW264.7 cells after 2 hrs by Western blot analysis. It is filed as functional, cell-based.
In test [12] the test system is RAW264.7. The test is described as follows: Inhibition of PGE2 production in LPS-stimulated mouse RAW264.7 cells at 10 uM after 18 hrs. It is filed as functional. The method in brief:
as §5

In test [13] the test system is RAW264.7. Nature of the test: Inhibition of PGE2 production in LPS-stimulated mouse RAW264.7 cells after 18 hrs. Format: functional, cell-based. As to conditions: RAW264.7, 18 h. The procedure, abridged:
as §5

Test [14] is filed under the species Mus musculus. Nature of the test: Inhibition of COX2 expression in zymosan-stimulated Swiss mouse air pouch model after 24 hrs. Format: functional, organism-based. The method in brief: as §4
In test [15] the test system is RAW264.7. The test is described as follows: Inhibition of NF-kappaB DNA binding in LPS-stimulated mouse RAW264.7 cells at 1 uM. Format: cell-based. The procedure, abridged: as §3

SMILES strings stand for the structures. The source made the active and inactive calls. No cut-off for these calls is given here. Residues, ends and D or L forms follow the SMILES beside them. *: point of attachment. Cbz = O=C(OCc1ccccc1)*

Chain of Phospholipase A2, major isoenzyme (Sus scrofa) (P00592 23-146 limits assumed): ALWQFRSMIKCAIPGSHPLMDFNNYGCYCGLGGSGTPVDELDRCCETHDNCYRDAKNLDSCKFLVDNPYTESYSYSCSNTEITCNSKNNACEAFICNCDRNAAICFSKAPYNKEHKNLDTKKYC
Chain of Acidic phospholipase A2 2 (Naja naja) (P15445 whole entry): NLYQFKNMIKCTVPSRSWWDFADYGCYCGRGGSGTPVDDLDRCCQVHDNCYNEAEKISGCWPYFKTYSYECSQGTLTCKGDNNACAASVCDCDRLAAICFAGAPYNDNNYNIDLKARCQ

As a reminder, the inhibition is the percentage by which the read-out fell short of the control. Low readings indicate little suppression, high ones strong suppression. Turning to `O=C1OC(O)C(c2ccc3ccccc3c2)=C1c1ccc2ccccc2c1` (stereo not drawn), the inhibition in [1] stood at 22.5%; in test [2] it was 25.2%; in [3], 9.1%.
For `O=C1OC(O)C(c2ccc(-c3ccccc3)cc2)=C1Br` (stereo not drawn), in that order: 26%, 14.4% and 7.5%.
In turn, `CS(=O)(=O)Nc1ccc([N+](=O)[O-])cc1OC1CCCCC1` [NS-398] gave an Activity with RAW264.7 [4] of 0.07 ng/mL.
With `CCc1c(CC(N)=O)c2cc(OCCCP(=O)(O)O)ccc2n1Cc1ccccc1`, the result in the test on RAW264.7 [5] was inactive. In addition, the inhibition amounted to 6.8% in [1], 0% in [2] and 2.7% in test [3].
On to `CC(C)C[C@@H](C=O)NC(=O)[C@H](CC(C)C)NC(=O)[C@H](CC(C)C)NC(=O)OCc1ccccc1` (Cbz-Leu-Leu-Leu-aldehyde), for which the result in the test on RAW264.7 [6] was Active.
Take `O=C1OC(O)C(c2ccc3ccccc3c2)=C1Br` (stereo not drawn): the inhibition was 27.7% in [1], 14.7% in [2] and 9.2% in test [3].
On to `O=C1OC(O)C(c2cccc3c2Sc2ccccc2S3)=C1Br` (stereo not drawn), for which the results for the inhibition in test [1], in [2] and in [3] were 0%, 0% and 1.5%, respectively.
A word on the IC50: it is the midpoint of a concentration-inhibition curve. Low readings indicate inhibition by little substance, high ones a need for much substance. On to `O=C1OC(O)C(c2cc3ccccc3s2)=C1Br` (stereo not drawn), for which the Activity entry is “Dose-dependent effect” in the test with RAW264.7 [5]; 10.7 ng/mL with RAW264.7 [9]; 0.23 ng/mL in the test with RAW264.7 [10]; “Dose-dependent effect” with RAW264.7 [11]; 6.7 ng/mL with RAW264.7 [12]; 0.22 ng/mL in the test with RAW264.7 [4]. Moreover, the inhibition was 18.7% in test [1], 0% in [2] and 3.4% in test [3]. Besides, the outcome in the test listed under Mus musculus [7] was Active. Moreover, the outcome in the test on RAW264.7 [8] and in the test with THP-1 was inactive. This molecule displayed an IC50 in the test on RAW264.7 [13] of 1800 nM.
As to `O=C1OC(O)C(c2cccc3ccccc23)=C1Br` (stereo not drawn), the inhibition in test [1] turned out to be 13.7%; in test [2], 0%; in test [3], 8.6%.
Take `O=C1OC(O)C(c2cccc3c2oc2ccccc23)=C1Br` (stereo not drawn): the inhibition in [1] was 38.6%; in test [2], 20.4%; in [3], 0%.
Regarding `C[C@@H]1C[C@H]2[C@@H]3CCC4=CC(=O)C=C[C@]4(C)[C@@]3(F)[C@@H](O)C[C@]2(C)[C@@]1(O)C(=O)CO` [DEXAMETHASONE], the outcome in the test listed under Mus musculus [7], with RAW264.7 [8], in the test with RAW264.7 [11] and in the test filed under Mus musculus [14] was Active. Moreover, the results for the Activity in the test with RAW264.7 [9] and in the test with RAW264.7 [10] were 3.4 ng/mL and 0.21 ng/mL, respectively.
On to `O=C1OC(O)C(c2csc3ccccc23)=C1Br` (stereo not drawn), for which the inhibition in test [1] turned out to be 33.5%; in test [2] it was 9.8%; in test [3], 15.4%.
As to `CC(=O)O[C@@H]1O[C@@H](C2=CC(=O)OC2O)C[C@@H]2[C@@H]1CC[C@H]1[C@@]2(C)CC[C@H]2C(C)(C)CCC[C@]12C` (stereo partly drawn) [PETROSASPONGIOLIDE M], the inhibition in test [1] was 11.4%; in test [2], 60.8%; in [3], 5.4%. For the same molecule, the Activity worked out at 7.3 ng/mL in the test on RAW264.7 [9] and 0.22 ng/mL in the test with RAW264.7 [10]. Further, in the test with RAW264.7 [15], the result was Active.
Take `CCCCc1ccc(C2=C(Br)C(=O)OC2O)cc1` (stereo not drawn): the inhibition in test [1] amounted to 35.1%; in test [2], 32.9%; in [3], 26%.
For the molecule `O=C1OC(O)C(c2ccc(Oc3ccccc3)cc2)=C1Br` (stereo not drawn), the inhibition was 7.8% in test [1], 2.1% in [2] and 1% in [3].
